Series [1] has as its system L929. Briefly: Growth inhibition of mouse L929 cells at 3 x 10^-7 M preincubated for 48 hrs followed by compound washout. Format: functional, cell-based. The method in brief: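 L929 monolayers (15 mL) dosed day 1, 18 h after seeding, at 3×10⁻⁷ M final, vehicle DMSO. Day 3 medium changed, half switched to steroid-free medium. Medium renewed every other day, cells per bottle counted. Mean and standard error of three replicate cultures.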

Series [2] relates to L929. Briefly: Growth inhibition of mouse L929 cells after 6 days. Format: functional, cell-based. The method in brief:
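L929 mouse fibroblasts in monolayer in Joklik medium, steroids added in DMSO (0.1% of medium volume) early in growth. Cells harvested and counted 6 days later. Mean of three replicate cultures, expressed as percent of vehicle-control growth.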

Series [3] addresses T1, Glucocorticoid receptor (Mus musculus, UniProt P06537).
T1 sequence (P06537 whole entry): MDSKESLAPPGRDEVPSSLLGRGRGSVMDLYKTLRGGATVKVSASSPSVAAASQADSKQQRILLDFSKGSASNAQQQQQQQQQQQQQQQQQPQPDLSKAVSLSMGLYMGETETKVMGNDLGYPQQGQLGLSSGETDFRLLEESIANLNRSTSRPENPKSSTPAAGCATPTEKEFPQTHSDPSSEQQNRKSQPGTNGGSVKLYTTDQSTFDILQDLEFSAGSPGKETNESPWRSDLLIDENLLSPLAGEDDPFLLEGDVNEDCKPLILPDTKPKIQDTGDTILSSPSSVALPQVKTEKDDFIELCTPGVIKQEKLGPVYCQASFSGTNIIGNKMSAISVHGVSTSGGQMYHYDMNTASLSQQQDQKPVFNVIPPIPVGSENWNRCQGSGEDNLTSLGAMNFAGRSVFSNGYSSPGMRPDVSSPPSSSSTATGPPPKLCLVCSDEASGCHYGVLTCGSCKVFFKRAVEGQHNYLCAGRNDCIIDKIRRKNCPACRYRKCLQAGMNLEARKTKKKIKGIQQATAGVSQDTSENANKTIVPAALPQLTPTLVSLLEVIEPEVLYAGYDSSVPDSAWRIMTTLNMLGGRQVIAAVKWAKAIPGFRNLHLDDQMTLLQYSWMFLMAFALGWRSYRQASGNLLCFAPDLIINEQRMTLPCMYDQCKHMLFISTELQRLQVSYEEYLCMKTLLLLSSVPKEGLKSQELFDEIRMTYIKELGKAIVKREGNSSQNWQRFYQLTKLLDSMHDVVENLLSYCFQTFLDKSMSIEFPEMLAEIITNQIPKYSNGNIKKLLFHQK
In words: Displacement of 2 x 10^-8 M of [1,2,3-3H]-triamcinolone acetonide from glucocorticoid receptor in soluble fraction of mouse L929 cells after 20 hrs. Format: cell-based. Conditions: read-out: Kd(app).

Series [4] can be described thus: Alkylating activity of the compound assessed as alkylation of 4-(p-nitrobenzyl)pyridine at 10^-4 M after 20 mins by colorimetric analysis. Conditions: 100 µM. Format: physicochemical.
Series [5] can be described thus: Alkylating activity of the compound assessed as alkylation of 4-(p-nitrobenzyl)pyridine at 10^-4 M after 20 mins by colorimetric analysis relative to mechlorethamine. The note with it: 100 µM. Type of series: physicochemical.
Series [6] addresses T2, Glucocorticoid receptor (Mus musculus) (UniProt P06537).
T2 sequence (whole entry): T1 sequence (P06537 whole entry)
In words: (§1) Displacement of 1 x 10^-8 M of [1,2,3-3H]-triamcinolone acetonide from glucocorticoid receptor in soluble fraction of mouse L929 cells after 20 hrs. Type of series: cell-based.

Series [7] can be described thus: Alkylating activity of the compound assessed as alkylation of 4-(p-nitrobenzyl)pyridine after 20 mins by colorimetric analysis. Format: physicochemical. The method in brief:
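Test agent at 10⁻⁴ M in 1% Me₂SO in water; 3 mL aliquots heated 20 min in boiling water bath with 4-(p-nitrobenzyl)pyridine in acetate buffer pH 4.0. Purple adduct developed with 5.0 N NaOH, extracted into ethyl acetate, A540 read exactly 6 min after base. Value read off mechlorethamine standard curve, expressed relative to mechlorethamine.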

Series [8] has as its target T2, Glucocorticoid receptor (Mus musculus). In words: Displacement of [1,2,3-3H]-triamcinolone acetonide from glucocorticoid receptor in soluble fraction of mouse L929 cells at 10^-6 M preincubated for 4 hrs followed by [3H]-triamcinolone acetonide addition measured after 18 hrs by double reciprocal plot analysis. Type of series: cell-based. The procedure, abridged: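 L929 100 000g supernatant preincubated 4 h on ice with vehicle, 10⁻⁶ M agent or 10⁻⁷ M cortisol. Varied [3H]triamcinolone acetonide then added, incubation continued 18 h. Bound counted after Sephadex G-25 separation; nonspecific (3×10⁻⁵ M dexamethasone) subtracted. Specific binding plotted against free ligand and in double-reciprocal form.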

A further series concerns the target T3, Estrogen receptor (Rattus norvegicus, UniProt P06211).
T3 sequence (P06211 whole entry): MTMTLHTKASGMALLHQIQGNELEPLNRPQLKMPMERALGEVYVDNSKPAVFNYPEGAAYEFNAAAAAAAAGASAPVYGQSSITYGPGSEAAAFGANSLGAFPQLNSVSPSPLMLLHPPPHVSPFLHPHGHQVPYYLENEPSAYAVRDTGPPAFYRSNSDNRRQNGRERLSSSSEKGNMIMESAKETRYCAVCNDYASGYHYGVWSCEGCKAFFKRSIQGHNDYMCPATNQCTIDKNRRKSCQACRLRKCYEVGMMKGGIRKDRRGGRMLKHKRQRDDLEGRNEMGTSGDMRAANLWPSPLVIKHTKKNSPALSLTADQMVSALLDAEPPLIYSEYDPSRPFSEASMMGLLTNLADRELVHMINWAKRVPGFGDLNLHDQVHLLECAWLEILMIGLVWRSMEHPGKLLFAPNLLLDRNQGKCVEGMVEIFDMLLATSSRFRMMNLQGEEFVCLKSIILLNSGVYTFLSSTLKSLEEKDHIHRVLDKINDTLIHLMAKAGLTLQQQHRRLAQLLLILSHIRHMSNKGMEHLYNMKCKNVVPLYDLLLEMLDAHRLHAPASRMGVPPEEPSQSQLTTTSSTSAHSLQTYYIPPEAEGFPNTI
In words: Displacement of radiolabeled estradiol from estradiol receptor in rat uterine cytosol. On the set-up: species or system Uterus.

Series [9] addresses T1, Glucocorticoid receptor. The series is described as §1. Format: cell-based.

Structures are written as SMILES. Active and inactive are the calls of the source. The calls are words filed in the database; no cut-off is given here.

`CC1(C)O[C@@H]2C[C@H]3[C@@H]4CCC5=CC(=O)C=C[C@]5(C)[C@@]4(F)[C@@H](O)C[C@]3(C)[C@]2(C(=O)COC(=O)N(CCCl)CCCl)O1`: the “growth inhibition (GI)” value in the series with L929 [1] is “inactive”. In addition, in the series on L929 [2], the “growth inhibition (GI)” value was “Active”. Also, the Kd on Glucocorticoid receptor [3] came to 7.5 nM. For the same compound, the Activity result is “Active” in series [4] and 20% in series [5].

In the case of `C[C@]12CCC(=O)C=C1CC[C@@H]1[C@@H]2[C@@H](O)C[C@@]2(C)[C@H]1CC[C@]2(O)C(=O)COP(=O)(O)O`, the inhibition result in [6] is “inactive”.

Regarding `C[C@]12CCC(=O)C=C1CC[C@@H]1[C@@H]2[C@@H](O)C[C@@]2(C)[C@H]1CC[C@]2(O)C(=O)CO` [HYDROCORTISONE], in the series with L929 [2], the “growth inhibition (GI)” value is “Active”. Moreover, the Activity entry in [7] is on record as “Not Active”.

On to `C[C@]12CCC(=O)C=C1CC[C@@H]1[C@@H]2[C@@H](O)C[C@@]2(C)[C@H]1CC[C@]2(O)C(=O)COC(=O)N(CCCl)CCCl`, for which the “growth inhibition (GI)” value in the series on L929 [2] is “Active”. Moreover, the Kd on Glucocorticoid receptor [3] is 430 nM. Also, the Activity entry is “Active” in series [4] and 20% in [5]. Moreover, the inhibition entry in series [8] is “inactive”.

As for `CC1(C)O[C@@H]2C[C@H]3[C@@H]4CCC5=CC(=O)C=C[C@]5(C)[C@@]4(F)[C@@H](O)C[C@]3(C)[C@]2(C(=O)CO)O1` [TRIAMCINOLONE ACETONIDE], the “growth inhibition (GI)” value in the series on L929 [1] was “inactive”. For the same compound, the “growth inhibition (GI)” value with L929 [2] is “Active”. Besides, the Activity entry in [7] is on record as “Not Active”.

Regarding `C[C@]1(c2ccccc2)O[C@@H]2C[C@H]3[C@@H]4CCC5=CC(=O)C=C[C@]5(C)[C@@]4(F)[C@@H](O)C[C@]3(C)[C@]2(C(=O)CO)O1`, the inhibition result in series [6] was “Active”.

In the case of `C[C@]12CC[C@@H]3c4ccc(OC(=O)Cc5ccc(N(CCCl)CCCl)cc5)cc4CC[C@H]3[C@@H]1CC[C@@H]2OC(=O)Cc1ccc(N(CCCl)CCCl)cc1` [ESTRADIOL MUSTARD], the Kd on Estrogen receptor is 3000 nM.

On Glucocorticoid receptor [9], `C[C@]12CCC(=O)C=C1CC[C@@H]1[C@@H]2[C@@H](O)C[C@@]2(C)[C@H]1CC[C@]2(O)C(=O)COC(=O)CCC(=O)O` [HYDROCORTISONE HEMISUCCINATE ANHYDROUS] showed a Kd of 190 nM.

For the origin of these results see ChEMBL document CHEMBL3272196, “Synthesis and biological action of two glucocorticoid alkylating agents” (J Med Chem, 1977).
